Assay results: ChEMBL document CHEMBL4699422, “Synthesis and initial pharmacology of dual-targeting ligands for putative complexes of integrin alphaVbeta3 and PAR2” (RSC Med Chem, 2020)
Calls of active or inactive are those of the source. The calls are words filed in the database; no cut-off is given here. Where a SMILES comes first, the peptide text is derived from it. [ ]: non-standard residue; d: D form. The star is where a group is joined. X1 = COCc1cn(CCOCCOCCOCCOCCOCCOCCN*)nn1; Orn = NCCC[C@H](N)C(=O)O; 2Furoyl = O=C(c1ccco1)*

Legend:
[1] = molecular target: T1, Proteinase-activated receptor 2 (Homo sapiens, UniProt P55085); assay: Agonist activity at PAR2 in human EA.hy926 cells assessed as stimulation of calcium mobilization by Fluo-4-AM dye-based FLIPR assay; format: functional, cell-based, EA.hy 926
T1 sequence (P55085 whole entry): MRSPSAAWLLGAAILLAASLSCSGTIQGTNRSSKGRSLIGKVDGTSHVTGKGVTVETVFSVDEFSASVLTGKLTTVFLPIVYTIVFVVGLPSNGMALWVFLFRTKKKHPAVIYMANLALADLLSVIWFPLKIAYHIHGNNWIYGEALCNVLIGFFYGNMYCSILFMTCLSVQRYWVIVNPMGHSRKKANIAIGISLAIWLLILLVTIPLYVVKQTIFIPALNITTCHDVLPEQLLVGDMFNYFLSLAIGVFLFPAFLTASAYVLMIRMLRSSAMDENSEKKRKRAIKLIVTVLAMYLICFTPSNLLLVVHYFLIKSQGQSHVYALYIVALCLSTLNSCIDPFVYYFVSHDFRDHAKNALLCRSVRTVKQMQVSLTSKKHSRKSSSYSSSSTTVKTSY
Summary of the method: (§1)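 EA.hy926 cells, passages 7–9, grown in DMEM (4.5 g/L glucose, 4 mM L-glutamine, 1 mM pyruvate, FBS, pen/strep). Calcium read on plate reader as normalized ΔRFU over basal. %Stimulation relative to 100 μM SLIGKV-NH₂ (100%). Curves fitted by 4-variable non-linear regression.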

[2] = molecular target: T2, Integrin alpha-V/beta-3 (Homo sapiens) (UniProt P05106+P06756); assay: Antagonist activity at integrin alphavbeta3 receptor in HUVEC cells assessed as inhibition of cell adhesion to human vitronectin at 50 uM preincubated for 30 mins followed by transferring to vitronectin coated plates and measured after 1 hr by DAPI staining based inverted fluorescence microscopic analysis; conditions: filed as antagonist, time 90.0 min
Summary of the method: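 Wells coated overnight at 4 °C with 20 μg/mL human vitronectin in PBS pH 7.4, blocked with 1% BSA 1 h at 37 °C. HUVEC washed, in DMEM, treated ± 50 μM ligand 30 min at 25 °C, seeded, 1 h at 37 °C. Washed 3× PBS, fixed 3.7% formaldehyde 5 min, nuclei DAPI-stained (5 μg/mL), imaged at 10×.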

[3] = molecular target: T2, Integrin alpha-V/beta-3 (Homo sapiens); assay: Inhibition of Alexa Fluor 647 labelled fibronectin binding to integrin alphavbeta3 receptor (unknown origin) expressed in HEK293FT cells at 5 uM preincubated for 10 mins followed by fibronectin addition and measured after 30 mins by flow cytometric analysis; format: cell-based; conditions: filed as antagonist, time 40.0 min
Summary of the method: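 HEK293FT co-transfected with αV and β3 constructs (≥24 h), in HBSGB (20 mM HEPES pH 7.4, 150 mM NaCl, 5.5 mM glucose, 1% BSA). Cells ± 5 or 50 μM ligand 10 min at 25 °C in 0.2 mM CaCl₂/2 mM MnCl₂ (activating), then Alexa647-Fn (15 μg/mL) plus Alexa488 anti-β3 AP3, 30 min at 25 °C. Resting control in 1 mM Ca²⁺/1 mM Mg²⁺. Flow cytometry on AP3-positive cells; Fn MFI expressed as % of AP3 MFI.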

[4] = molecular target: Proteinase-activated receptor 2 (Homo sapiens) (UniProt P55085); assay: (§2) Agonist activity at PAR2 in human EA.hy926 cells assessed as stimulation of calcium mobilization treated with cRGD for 30 mins prior to compound addition by Fluo-4-AM dye-based FLIPR assay; format: functional, cell-based; conditions: EA.hy 926, filed as agonist; summary of the method: as §1
[5] = molecular target: Proteinase-activated receptor 2 (Homo sapiens) (UniProt P55085); assay: (§3) Agonist activity at PAR2 in human EA.hy926 cells assessed as stimulation of calcium mobilization preincubated for 2 hrs with LPS followed by compound addition in absence of cRGD by Fluo-4-AM dye-based FLIPR assay; format: functional, cell-based; conditions: EA.hy 926, filed as agonist
[6] = molecular target: Proteinase-activated receptor 2 (Homo sapiens) (UniProt P55085); assay: (§4) Agonist activity at PAR2 in human EA.hy926 cells assessed as stimulation of calcium mobilization preincubated for 2 hrs with LPS and 30 mins with cRGD followed by compound addition by Fluo-4-AM dye-based FLIPR assay; format: functional, cell-based; conditions: EA.hy 926, filed as agonist
[7] = molecular target: T1, Proteinase-activated receptor 2; assay: as §2; format: functional, cell-based, EA.hy 926; summary of the method: as §1
[8] = molecular target: T1, Proteinase-activated receptor 2; assay: as §3; format: functional, cell-based, EA.hy 926
[9] = molecular target: T1, Proteinase-activated receptor 2; assay: as §4; format: functional, cell-based, EA.hy 926

Row | SMILES | EC50 [1] | inhibition [2] | also measured
1 | CC[C@H](C)[C@H](NC(=O)[C@H](CC(C)C)NC(=O)c1ccco1)C(=O)NCC(=O)N[C@@H](CCCN=C(N)N)C(=O)N[C@@H](CC(C)C)C(=O)N[C@@H](CCCN)C(N)=O (2Furoyl-LIGRL[Orn]-NH2) | 350 nM |  | 
2 | CC[C@H](C)[C@H](NC(=O)[C@H](CC(C)C)NC(=O)c1ccco1)C(=O)NCC(=O)N[C@@H](CCCNC(=N)N)C(=O)N[C@@H](CC(C)C)C(=O)N[C@@H](CCCN)C(=O)NCCOCCOCCOCCOCCOCCOCCOCCOCCn1cc(C[C@H]2CN[C@@H](CCCNC(=N)N)C(=O)NCC(=O)N[C@@H](CC(=O)O)C(=O)N[C@H](Cc3ccccc3)C(=O)N2)nn1 | 62 nM |  | 
3 | CC[C@H](C)[C@H](NC(=O)[C@H](CC(C)C)NC(=O)c1ccco1)C(=O)NCC(=O)N[C@@H](CCCNC(=N)N)C(=O)N[C@@H](CC(C)C)C(=O)N[C@@H](CCCN)C(=O)NCCOCCOCCOCCOCCOCCOCCOCCOCCOCCOCCOCCOCCOCCOCCOCCOCCOCCOCCOCCOCCOCCOCCOCCn1cc(C[C@H]2CN[C@@H](CCCNC(=N)N)C(=O)NCC(=O)N[C@@H](CC(=O)O)C(=O)N[C@H](Cc3ccccc3)C(=O)N2)nn1 | 130 nM | Active | inhibition [3]: Active

Second part, led by results:

Row | EC50 [1] | inhibition [2] | SMILES | also measured
4 | 73 nM |  | CC[C@H](C)[C@H](NC(=O)[C@H](CC(C)C)NC(=O)c1ccco1)C(=O)NCC(=O)N[C@@H](CCCNC(=N)N)C(=O)N[C@@H](CC(C)C)C(=O)N[C@@H](CCCN)C(=O)NCCOCCOCCOCCOCCOCCOCCn1cc(COC)nn1 (2Furoyl-LIGRL[Orn]-X1) | 
5 | 890 nM |  | COCc1cn(CCOCCOCCOCCOCCOCCOCCNC(=O)[C@@H](NC(=O)[C@H](CC2CCCCC2)NC(=O)c2ccno2)C2CCCCC2)nn1 | 
6 | 1200 nM | Active | COc1ccnc(NCCCOc2ccc(C[C@@H](CC(=O)O)NC(=O)c3ccc(OCc4cn(CCOCCOCCOCCOCCOCCOCCNC(=O)[C@@H](NC(=O)[C@H](CC5CCCCC5)NC(=O)c5ccno5)C5CCCCC5)nn4)cc3)cc2)c1 | Activity [4]: Active; Activity [5]: Active; Activity [6]: Active
7 | 2500 nM | Active | N=C(N)NCCC[C@@H]1NC[C@H](Cc2cn(CCOCCOCCOCCOCCOCCOCCOCCOCCOCCOCCOCCOCCOCCOCCOCCOCCOCCOCCOCCOCCOCCOCCOCCNC(=O)[C@@H](NC(=O)[C@H](CC3CCCCC3)NC(=O)c3ccno3)C3CCCCC3)nn2)NC(=O)[C@@H](Cc2ccccc2)NC(=O)[C@H](CC(=O)O)NC(=O)CNC1=O | inhibition [3]: Active; EC50 [7]: 1200 nM; EC50 [8]: 3500 nM; EC50 [9]: 1200 nM
